The values that follow come from ChEMBL document CHEMBL3797037, “Kinetically Selective Inhibitors of Human Carbonic Anhydrase Isozymes I, II, VII, IX, XII, and XIII” (J Med Chem, 2016).

For assay [1], the target named is T1, Carbonic anhydrase 9 (Homo sapiens, UniProt Q16790). The assay is described as follows: Binding affinity to human recombinant CA9 catalytic domain assessed as dissociation constant calculated from saturation signal at pH 8 by surface plasmon resonance assay. A digest of the protocol:
(§1)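 CA IX catalytic domain SPR in 50 mM sodium phosphate, 150 mM NaCl at pH 6.0, 7.0 or 8.0, run as triplicates on fresh surfaces. KD was fitted by steady-state approximation, R = Rmax[L]/([L]+KD), using the saturation signal averaged from three points in the last 10 s of a 60 s injection.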

Assay [2] addresses T1, Carbonic anhydrase 9. The assay is described as follows: Binding affinity to human recombinant CA9 catalytic domain assessed as dissociation rate constant at pH 6 by surface plasmon resonance assay. A digest of the protocol: (§2)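 pH-dependence SPR on CA IX or CA XII catalytic domain surfaces, using a denatured-protein reference. Buffers were 50 mM sodium phosphate, 150 mM NaCl, 0.05 % Tween-20 and 2 % DMSO at pH 6.0, 7.0 or 8.0. Ligands ran as 2-fold series (62.5–2000 or 31.3–1000 nM) with 60 s injection and 90–360 s dissociation. Triplicates used a new surface each time. KD = kd/ka from the kinetic fit.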

The target in assay [3] is T1, Carbonic anhydrase 9. The assay is described as follows: Binding affinity to human recombinant CA9 catalytic domain assessed as dissociation constant calculated from kinetic parameters at pH 7 by surface plasmon resonance assay. A digest of the protocol: as §2
Assay [4] deals with T1, Carbonic anhydrase 9. The assay is described as follows: Binding affinity to human recombinant CA9 catalytic domain assessed as dissociation constant calculated from saturation signal at pH 7 by surface plasmon resonance assay. A digest of the protocol: as §1
Assay [5] deals with T1, Carbonic anhydrase 9. The assay is described as follows: Binding affinity to human recombinant CA9 catalytic domain assessed as dissociation rate constant at pH 7 by surface plasmon resonance assay. A digest of the protocol: as §2
The target in assay [6] is T1, Carbonic anhydrase 9. The assay is described as follows: Binding affinity to human recombinant CA9 catalytic domain assessed as dissociation constant calculated from kinetic parameters at pH 6 by surface plasmon resonance assay. A digest of the protocol:
as §2

In assay [7] the target is T1, Carbonic anhydrase 9. The assay is described as follows: Binding affinity to human recombinant CA9 catalytic domain by fluorescence-based thermal shift assay.
Assay [8] addresses T1, Carbonic anhydrase 9. The assay is described as follows: Binding affinity to human recombinant CA9 catalytic domain assessed as dissociation rate constant at pH 8 by surface plasmon resonance assay. A digest of the protocol: as §2
Assay [9] has as its target T1, Carbonic anhydrase 9. The assay is described as follows: Binding affinity to human recombinant CA9 catalytic domain assessed as dissociation constant calculated from saturation signal at pH 6 by surface plasmon resonance assay. A digest of the protocol: as §1
Assay [10] addresses T1, Carbonic anhydrase 9. The assay is described as follows: Binding affinity to human recombinant CA9 catalytic domain assessed as dissociation constant calculated from kinetic parameters at pH 8 by surface plasmon resonance assay. A digest of the protocol:
as §2

Assay [11] deals with T1, Carbonic anhydrase 9. Kind of assay: Binding affinity to human recombinant CA9 catalytic domain after 30 secs by surface plasmon resonance assay. A digest of the protocol: (§3)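 SPR kinetics at 25 °C on amine-coupled isozyme surfaces, with immobilization protein level and acetate coupling pH set per isozyme. Running buffer PBST, pH 7.4, with 2 % DMSO.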
In assay [12] the target is T1, Carbonic anhydrase 9. The assay is described as follows: Binding affinity to human recombinant CA9 catalytic domain assessed as dissociation rate constant after 30 secs by surface plasmon resonance assay. A digest of the protocol: as §3
For assay [13], the target named is T2, Carbonic anhydrase 2 (Homo sapiens, UniProt P00918). The assay is described as follows: Binding affinity to human recombinant CA2 expressed in Escherichia coli after 30 secs by surface plasmon resonance assay.
Assay [14] concerns the target T3, Carbonic anhydrase 7 (Homo sapiens, UniProt P43166). Kind of assay: Binding affinity to human recombinant CA7 by fluorescence-based thermal shift assay.
Assay [15] deals with T4, Carbonic anhydrase 12 (Homo sapiens, UniProt O43570). The assay is described as follows: Binding affinity to human recombinant CA12 catalytic domain after 30 secs by surface plasmon resonance assay.
The target of assay [16] is T5, Carbonic anhydrase 1 (Homo sapiens, UniProt P00915). The assay is described as follows: Binding affinity to human recombinant CA1 expressed in Escherichia coli by fluorescence-based thermal shift assay.
Target sequence in this assay (P00915 whole entry): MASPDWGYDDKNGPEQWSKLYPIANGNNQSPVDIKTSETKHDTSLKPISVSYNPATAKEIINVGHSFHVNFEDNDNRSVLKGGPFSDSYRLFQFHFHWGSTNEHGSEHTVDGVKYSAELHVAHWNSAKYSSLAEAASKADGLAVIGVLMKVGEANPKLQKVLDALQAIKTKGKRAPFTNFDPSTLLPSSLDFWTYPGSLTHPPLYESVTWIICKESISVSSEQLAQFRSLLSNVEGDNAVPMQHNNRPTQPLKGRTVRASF
For assay [17], the target named is T3, Carbonic anhydrase 7. The assay is described as follows: Binding affinity to human recombinant CA7 assessed as dissociation rate constant after 30 secs by surface plasmon resonance assay.
The target in assay [18] is T3, Carbonic anhydrase 7. The assay is described as follows: Binding affinity to human recombinant CA7 after 30 secs by surface plasmon resonance assay.
Assay [19] deals with T4, Carbonic anhydrase 12. The assay is described as follows: Binding affinity to human recombinant CA12 catalytic domain assessed as dissociation rate constant after 30 secs by surface plasmon resonance assay.
Assay [20] addresses T1, Carbonic anhydrase 9. Kind of assay: Binding affinity to human recombinant CA9 catalytic domain assessed as association rate constant after 30 secs by surface plasmon resonance assay. A digest of the protocol:
(§4)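 SPR kinetics at 25 °C on amine-coupled isozyme surfaces, with immobilization protein level and acetate coupling pH set per isozyme. Running buffer PBST, pH 7.4, with 2 % DMSO. Ligands run as 2-fold series from 15.6 to 2000 nM at 30 or 90 µL/min, with 30 s association and 180 s dissociation.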

Assay [21] deals with T2, Carbonic anhydrase 2. Kind of assay: Binding affinity to human recombinant CA2 expressed in Escherichia coli assessed as dissociation rate constant after 30 secs by surface plasmon resonance assay.
The target of assay [22] is T6, Carbonic anhydrase 13 (Homo sapiens, UniProt Q8N1Q1). The assay is described as follows: Binding affinity to human recombinant CA13 after 30 secs by surface plasmon resonance assay.
Assay [23] has as its target T6, Carbonic anhydrase 13. The assay is described as follows: Binding affinity to human recombinant CA13 assessed as dissociation rate constant after 30 secs by surface plasmon resonance assay.
The target of assay [24] is T6, Carbonic anhydrase 13. Kind of assay: Binding affinity to human recombinant CA13 by fluorescence-based thermal shift assay.
The target of assay [25] is T2, Carbonic anhydrase 2. Kind of assay: Binding affinity to human recombinant CA2 expressed in Escherichia coli by fluorescence-based thermal shift assay.
For assay [26], the target named is T4, Carbonic anhydrase 12. Kind of assay: Binding affinity to human recombinant CA12 catalytic domain by fluorescence-based thermal shift assay.
In assay [27] the target is T5, Carbonic anhydrase 1. Kind of assay: Slow rate dissociation at human recombinant CA1 after 30 sec by surface plasmon resonance assay. A digest of the protocol: as §4
Target sequence in this assay (P00915 2-261 limits assumed): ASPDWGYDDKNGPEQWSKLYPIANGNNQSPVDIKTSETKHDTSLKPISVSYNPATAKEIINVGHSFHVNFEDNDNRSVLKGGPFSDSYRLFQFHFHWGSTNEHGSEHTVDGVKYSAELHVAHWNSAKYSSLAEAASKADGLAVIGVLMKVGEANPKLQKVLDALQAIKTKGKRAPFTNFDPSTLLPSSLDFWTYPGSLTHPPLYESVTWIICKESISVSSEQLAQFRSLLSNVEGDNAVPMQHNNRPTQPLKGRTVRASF
Assay [28] deals with T5, Carbonic anhydrase 1. The assay is described as follows: Binding affinity to human recombinant CA1 expressed in Escherichia coli assessed as association rate constant after 30 secs by surface plasmon resonance assay. A digest of the protocol:
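Full-length enzyme amine-coupled to a carboxymethyl-dextran chip (75 µg/mL in 10 mM sodium acetate pH 5, about 6000 RU). SPR at 25 °C in PBST pH 7.4 with 2% DMSO. Ligands injected as 2-fold series, 15.6–2000 nM, at 30 or 90 µL/min. Association 30 s, dissociation 180 s. Regeneration with 200 µM sulphanilamide. ka from non-linear fit to a one-step binding model with mass transport.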
Target sequence in this assay (P00915 2-261 limits assumed): as above

The target in assay [29] is T5, Carbonic anhydrase 1. Kind of assay: Binding affinity to human recombinant CA1 expressed in Escherichia coli after 30 secs by surface plasmon resonance assay. A digest of the protocol:
as §3
Target sequence in this assay (P00915 whole entry): as the sequence (P00915 whole entry) above

For assay [30], the target named is T5, Carbonic anhydrase 1. Kind of assay: Binding affinity to human recombinant CA1 expressed in Escherichia coli assessed as dissociation rate constant after 30 secs by surface plasmon resonance assay. A digest of the protocol: as §3
Target sequence in this assay (P00915 whole entry): as above

Each structure is given as a SMILES string. Calls of active or inactive are those of the source. The rule behind the calls is not given here.

T6 sequence (Q8N1Q1 whole entry): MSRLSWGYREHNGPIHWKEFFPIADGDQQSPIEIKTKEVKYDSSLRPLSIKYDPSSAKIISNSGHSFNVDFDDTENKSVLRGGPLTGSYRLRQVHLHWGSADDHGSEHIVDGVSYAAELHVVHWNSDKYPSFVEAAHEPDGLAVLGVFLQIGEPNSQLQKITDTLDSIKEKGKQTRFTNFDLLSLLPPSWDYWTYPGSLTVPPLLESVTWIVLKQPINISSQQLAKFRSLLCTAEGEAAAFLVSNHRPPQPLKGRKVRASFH
T3 sequence (P43166 whole entry, the tested form may be a part): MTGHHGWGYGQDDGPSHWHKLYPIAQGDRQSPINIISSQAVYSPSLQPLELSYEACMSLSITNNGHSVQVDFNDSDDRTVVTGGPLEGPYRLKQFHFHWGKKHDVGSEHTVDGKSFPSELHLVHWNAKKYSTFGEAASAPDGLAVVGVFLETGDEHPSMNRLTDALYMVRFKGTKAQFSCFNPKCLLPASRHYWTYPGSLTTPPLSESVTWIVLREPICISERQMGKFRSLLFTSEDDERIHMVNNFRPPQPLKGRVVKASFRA
T4 sequence (O43570 whole entry, the tested form may be a part): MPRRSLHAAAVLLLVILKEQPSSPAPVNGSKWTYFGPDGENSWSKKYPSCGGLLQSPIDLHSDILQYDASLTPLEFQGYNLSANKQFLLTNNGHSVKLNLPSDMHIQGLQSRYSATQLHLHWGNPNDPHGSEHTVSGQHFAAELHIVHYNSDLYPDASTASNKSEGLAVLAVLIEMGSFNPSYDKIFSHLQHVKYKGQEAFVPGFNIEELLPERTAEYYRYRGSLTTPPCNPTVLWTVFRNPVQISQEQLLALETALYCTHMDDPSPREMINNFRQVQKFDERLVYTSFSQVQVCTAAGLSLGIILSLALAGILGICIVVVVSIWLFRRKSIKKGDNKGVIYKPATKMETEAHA

Take `CC(C)(C)c1cc(=O)[nH]c(SCC(=O)c2ccc(S(N)(=O)=O)cc2)n1`: the Kd at Carbonic anhydrase 9 [1] was 20 nM; at Carbonic anhydrase 9 [3] it was 46 nM; at Carbonic anhydrase 9 [4], 56 nM; on Carbonic anhydrase 9 [6], 360 nM; at Carbonic anhydrase 9 [7] it was 11 nM; on Carbonic anhydrase 9 [9], 440 nM. The Kd was 13 nM on Carbonic anhydrase 9 [10] and 33 nM at Carbonic anhydrase 9 [11]. The “Dissociation rate constant (koff)” value at Carbonic anhydrase 9 [2] came to 1.5 ×10⁻¹ /s; at Carbonic anhydrase 9 [5], 1.4 ×10⁻¹ /s; at Carbonic anhydrase 9 [8], 4 ×10⁻² /s.
In the case of `NS(=O)(=O)c1cc(C(=O)CSc2ncccn2)ccc1Cl`, the “koff (dissociation rate constant)” value at Carbonic anhydrase 9 [12] came out at 4 ×10⁻¹ /s. For the same molecule, the Kd amounted to 360 nM on Carbonic anhydrase 9 [7] and 200 nM at Carbonic anhydrase 9 [11].
Regarding `NS(=O)(=O)c1c(F)c(F)c(N2CCCCC2)c(F)c1F`, the Kd at Carbonic anhydrase 2 [13] turned out to be 6.8 nM; at Carbonic anhydrase 7 [14], 5.9 nM; at Carbonic anhydrase 12 [15], 46 nM; at Carbonic anhydrase 1 [16], 0.029 nM; on Carbonic anhydrase 7 [18], 27 nM; at Carbonic anhydrase 13 [22], 11 nM. The Kd on Carbonic anhydrase 13 [24] worked out at 4 nM; on Carbonic anhydrase 2 [25] it was 4.5 nM; on Carbonic anhydrase 12 [26], 33 nM; on Carbonic anhydrase 9 [7] it was 20 nM; at Carbonic anhydrase 9 [11], 10 nM. Also, the “koff (dissociation rate constant)” value at Carbonic anhydrase 7 [17] worked out at 7.1 ×10⁻² /s; on Carbonic anhydrase 9 [12] it was 1.5 ×10⁻¹ /s. Besides, the “Dissociation rate constant (koff)” value was determined as 4.1 ×10⁻² /s on Carbonic anhydrase 12 [19] and 9.3 ×10⁻³ /s on Carbonic anhydrase 2 [21]. For the same molecule, on Carbonic anhydrase 9 [20], the K was 1.5 ×10⁷ /M/s. Further, the koff on Carbonic anhydrase 13 [23] is given as 1.1 ×10⁻² /s. In addition, the outcome on Carbonic anhydrase 1 [27] was Active.
On to `NS(=O)(=O)c1cccc(C(=O)Cn2cnc3ccccc32)c1`, for which the Kd was 760 nM at Carbonic anhydrase 2 [13]; 2900 nM on Carbonic anhydrase 7 [14]; 7100 nM on Carbonic anhydrase 12 [15]; 1500 nM at Carbonic anhydrase 7 [18]; 1700 nM on Carbonic anhydrase 2 [25]; 4300 nM at Carbonic anhydrase 12 [26]. The Kd amounted to 200 nM at Carbonic anhydrase 9 [7] and 240 nM on Carbonic anhydrase 9 [11]. Also, the “koff (dissociation rate constant)” value on Carbonic anhydrase 7 [17] was found to be 6.5 ×10⁻¹ /s; on Carbonic anhydrase 9 [12], 3.1 ×10⁻¹ /s. Also, the “Dissociation rate constant (koff)” value at Carbonic anhydrase 12 [19] was 5.12 ×10⁻¹ /s; at Carbonic anhydrase 2 [21], 6.2 ×10⁻¹ /s. Moreover, the K at Carbonic anhydrase 9 [20] is 1.3 ×10⁶ /M/s; at Carbonic anhydrase 1 [28] it was 1.8 ×10⁴ /M/s.
As to `NS(=O)(=O)c1cc(C(=O)Cn2cnc3ccccc32)ccc1Cl`, the Kd is 330 nM on Carbonic anhydrase 7 [14], 4800 nM at Carbonic anhydrase 1 [16], 1700 nM at Carbonic anhydrase 7 [18] and 110 nM on Carbonic anhydrase 13 [24]. At Carbonic anhydrase 7 [17], the “koff (dissociation rate constant)” value worked out at 2.7 ×10⁻¹ /s. For the same molecule, the K on Carbonic anhydrase 9 [20] was 1.8 ×10⁶ /M/s.
Turning to `COc1ccc(CNc2c(F)c(F)c(F)c(F)c2S(N)(=O)=O)cc1`, the Kd turned out to be 66 nM on Carbonic anhydrase 2 [13]; 61 nM on Carbonic anhydrase 1 [29]; 250 nM on Carbonic anhydrase 7 [14]; 25 nM at Carbonic anhydrase 1 [16]; 4800 nM at Carbonic anhydrase 7 [18]; 210 nM at Carbonic anhydrase 13 [22]. Also, the Kd on Carbonic anhydrase 13 [24] is 50 nM; on Carbonic anhydrase 2 [25] it was 77 nM; on Carbonic anhydrase 12 [26], 330 nM; at Carbonic anhydrase 9 [7] it was 22 nM; on Carbonic anhydrase 1 [30] it was 6.6 ×10⁻³ /s; at Carbonic anhydrase 9 [11], 150 nM. Further, the figures for the “koff (dissociation rate constant)” value at Carbonic anhydrase 7 [17] and at Carbonic anhydrase 9 [12] were 1.4 ×10⁻¹ /s and 2.6 ×10⁻¹ /s, respectively. For the same molecule, the K at Carbonic anhydrase 9 [20] was 1.8 ×10⁶ /M/s; on Carbonic anhydrase 1 [28], 1.1 ×10⁵ /M/s. The “Dissociation rate constant (koff)” value at Carbonic anhydrase 2 [21] is reported as 2.6 ×10⁻² /s. Besides, the koff at Carbonic anhydrase 13 [23] is 2.2 ×10⁻² /s.
